Test results: PMC5473467 (Nature, 2017)

Assays:
[1] = tested on: C. hominis; assay: C. hominis cytopathic effect; format: cell-based, Cryptosporidium hominis; conditions: for EC50: Cryptosporidium hominis, HCT-8, read-out: Ch CPE EC50
In short: (§1)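 HCT-8 cells were kept in RPMI-1640 with 10% heat-inactivated horse serum. Oocysts were primed in 10 mM HCl in HBSS for 10 min at 37 °C, washed, then excysted in L-15/UltraCULTURE medium with 2 mM taurocholate, 10% horse serum and 200 μM ascorbate. Compound dilutions were made in taurocholate-free medium. EC50 came from ten-point threefold dose–response series.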

[2] = tested on: C. parvum; assay: C. parvum High Content Imaging; format: cell-based; conditions: Cryptosporidium parvum, HCT-8, read-out: Cp HCI IC50
In short: as §1

[3] = tested on: C. parvum; assay: C. parvum cytopathic effect; format: cell-based, Cryptosporidium parvum; conditions: for EC50: Cryptosporidium parvum, HCT-8, read-out: Cp CPE EC50
In short: as §1

[4] = in vitro; format: cell-based; conditions: human, HepG2 CC50, 96 hours
[5] = target: T1, CpPI(4)K (cgd8_4500) (Cryptosporidium parvum, UniProt Q5CVD3); assay: CpPI; format: biochemical, C. parvum; conditions: for IC50: Cp PI(4)K IC50, 3 μM ATP
T1 sequence (Q5CVD3 1-1114): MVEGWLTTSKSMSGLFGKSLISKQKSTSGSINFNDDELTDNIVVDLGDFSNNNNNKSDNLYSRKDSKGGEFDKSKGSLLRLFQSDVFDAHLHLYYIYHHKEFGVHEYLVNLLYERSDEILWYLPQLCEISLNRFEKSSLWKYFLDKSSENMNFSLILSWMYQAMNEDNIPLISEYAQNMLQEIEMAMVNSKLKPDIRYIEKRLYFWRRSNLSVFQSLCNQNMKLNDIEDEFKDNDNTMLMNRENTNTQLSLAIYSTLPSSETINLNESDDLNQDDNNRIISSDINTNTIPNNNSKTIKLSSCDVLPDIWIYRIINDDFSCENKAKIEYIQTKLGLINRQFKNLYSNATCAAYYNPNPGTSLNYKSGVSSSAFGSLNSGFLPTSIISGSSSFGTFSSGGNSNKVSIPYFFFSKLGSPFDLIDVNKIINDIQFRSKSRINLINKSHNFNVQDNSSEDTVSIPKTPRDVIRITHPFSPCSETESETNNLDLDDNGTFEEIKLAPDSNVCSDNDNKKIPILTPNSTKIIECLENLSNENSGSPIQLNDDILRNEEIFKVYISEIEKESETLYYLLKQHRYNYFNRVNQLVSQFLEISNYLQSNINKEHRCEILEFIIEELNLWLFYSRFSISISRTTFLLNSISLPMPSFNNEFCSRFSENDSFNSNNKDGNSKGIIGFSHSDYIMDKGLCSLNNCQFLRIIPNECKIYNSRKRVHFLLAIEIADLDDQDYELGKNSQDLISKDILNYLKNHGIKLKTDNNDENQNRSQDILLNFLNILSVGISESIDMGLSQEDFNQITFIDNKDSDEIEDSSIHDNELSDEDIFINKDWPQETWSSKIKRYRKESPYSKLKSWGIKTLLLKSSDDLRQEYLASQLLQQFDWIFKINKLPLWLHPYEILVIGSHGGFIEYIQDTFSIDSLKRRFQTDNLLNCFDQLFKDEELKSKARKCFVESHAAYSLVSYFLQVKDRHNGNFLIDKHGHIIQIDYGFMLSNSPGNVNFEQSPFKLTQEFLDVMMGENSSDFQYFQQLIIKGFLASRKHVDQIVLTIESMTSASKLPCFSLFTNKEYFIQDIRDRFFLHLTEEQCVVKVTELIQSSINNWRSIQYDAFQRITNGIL

[6] = tested on: Pf 3D7; assay: P. falciparum 3D7 growth inhibition; format: cell-based; conditions: Plasmodium falciparum, 3D7, read-out: Pf 3D7 IC50
[7] = tested on: C. parvum UGA2 Fluc; assay: Mouse model following tissue parasite load using whole-animal imaging; format: in vivo, IFN-γKO mice; conditions: 100 mg/kg daily from day 7

For CS(=O)(=O)c1ccc(-c2cnc(N)c(-c3ccc(C(F)(F)F)nc3)c2)cc1 [MMV390048], the “activity against C. hominis” value [1] was “inactive”, the EC50 [1] was 11.8 ± 2.76 µM and the IC50 [2] was 13.4 µM. For the same molecule, the “activity against C. parvum” value [3] was “inactive”, the EC50 [3] was 12.8 ± 6.26 µM and the CC50 [4] was 26.2 ± 16.1 µM. For the same molecule, the “inhibition of CpPI(4)K enzymatic activity” value [5] was “do not inhibit”, the IC50 [5] was 8.33 ± 2.35 µM and the IC50 [6] was 0.042 ± 0.022 µM.
For CC(=O)Oc1ccccc1C(=O)Nc1ncc([N+](=O)[O-])s1 [Nitazoxanide], the EC50 [1] was > 20 µM, the IC50 [2] was 2.93 ± 0.808 µM and the EC50 [3] was 14.3 ± 7.13 µM. The CC50 [4] was 12.7 ± 2.38 µM, the IC50 [5] was > 10 µM and the “tissue load” value [7] was “no change”. For the same molecule, the IC50 [6] was > 10 µM.
